KCNQ1 act: potentiates or activates the human KCNQ1 potassium channel; P51787; CHO-K1 KCNQ1, thallium flux FluxOR fluorescence; hits give high values; B-score at 10 µM; hit rate 0.35% among 310,000;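 active means fluorescence ratio B-score, a plate-corrected score, at least three library SD, with initial intensity B-score within 5 SD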
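Test system: CHO-K1 cells stably expressing KCNQ1 / Medium: assay buffer / Also added: depolarizing K+/Tl+ stimulus, K2SO4 and Tl2SO4 each 12.5 mM in 5x stock / Incubation: 90 min dye loading and 20 min compound exposure, both at room temperature / Signal: thallium influx via FluxOR fluorescence, kinetic imaging / Evaluation: B score of baseline-normalized fluorescence ratio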
KCNQ1 block: blocks the human KCNQ1 potassium channel; B-score at 10 µM; P51787; hit rate 1.3% among 310,000; AID 2642; CHO-K1 KCNQ1, FluxOR thallium flux fluorescence; hits give high values;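 active means compounds whose thallium flux B-score, printed positive for inhibition, exceeds three library SD while starting fluorescence stays within three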;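 further: channel opened by potassium depolarization with thallium stimulus after 20 min compound exposure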
KCNK9 inh: blocks the human KCNK9 two-pore domain potassium channel; Q9NPC2; AID 488922; B-score at 10 µM; HEK293 KCNK9, FluxOR thallium flux fluorescence; hits give low values; hit rate 1.2% among 310,000;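 active means ratio B-score over 3 SD below the library mean, with starting fluorescence within 5 SD of its mean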;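 further: negative B-score means less thallium flux so channel inhibition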
Target sequence (Q9NPC2 whole entry, looked up, the tested form may be a part): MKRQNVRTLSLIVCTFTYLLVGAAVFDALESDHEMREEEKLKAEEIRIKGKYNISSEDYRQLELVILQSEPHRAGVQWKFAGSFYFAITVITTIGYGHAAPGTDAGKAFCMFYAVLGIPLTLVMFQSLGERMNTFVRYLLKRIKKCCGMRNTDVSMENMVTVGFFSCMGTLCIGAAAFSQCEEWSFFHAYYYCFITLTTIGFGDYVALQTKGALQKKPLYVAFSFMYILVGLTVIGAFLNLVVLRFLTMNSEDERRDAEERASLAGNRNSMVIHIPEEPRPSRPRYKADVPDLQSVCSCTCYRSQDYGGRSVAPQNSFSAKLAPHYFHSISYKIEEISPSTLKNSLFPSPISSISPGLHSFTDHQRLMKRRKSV
KCNK3 block: human KCNK3 channel inhibition, primary screen | O14649 | CHO-KCNK3 thallium flux, FluxOR fluorescence; hits give low values | B-score at 10 µM | hit rate 0.84% among 340,000;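 active means B-score under library mean minus 4 SD, starting fluorescence ratio at most library mean plus 5 SD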;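 further: more negative B-score means stronger inhibition of thallium flux through KCNK3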
Target sequence (O14649 whole entry, looked up): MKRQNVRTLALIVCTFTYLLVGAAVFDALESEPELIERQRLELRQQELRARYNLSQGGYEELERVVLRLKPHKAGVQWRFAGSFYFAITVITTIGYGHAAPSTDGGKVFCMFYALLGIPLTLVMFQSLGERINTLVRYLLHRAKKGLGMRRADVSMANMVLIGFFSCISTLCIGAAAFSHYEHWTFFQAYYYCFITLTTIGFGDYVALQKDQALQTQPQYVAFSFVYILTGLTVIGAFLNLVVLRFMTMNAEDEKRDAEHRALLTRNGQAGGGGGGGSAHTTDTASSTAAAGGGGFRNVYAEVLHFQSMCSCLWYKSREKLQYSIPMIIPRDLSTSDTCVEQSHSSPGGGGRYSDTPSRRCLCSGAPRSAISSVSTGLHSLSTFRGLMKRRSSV
Cl transport mod: modulators of human KCC2 chloride dependent transport | Q9H2X9 | KCC2 cells, thallium flux FluoZin-2 fluorescence | hit rate 2.2% among 190,000 | B-score of Tl+ flux slope (higher = more flux/activation; lower = inhibition) at 10 µM;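 active means thallium flux slope and its plate-corrected score both differing from the plate sample mean at a set confidence after two filtering rounds, in either direction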;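 further: slope of fluorescence scaled to starting intensity during 10 to 20 s after thallium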
hERG protect: hERG (human) protection from proarrhythmic block; Q12809; CHO-hERG, FluxOR thallium flux, dofetilide IC70 present; hit rate 0.51% among 310,000; activation (rescue from dofetilide block), less the hit threshold, % at 10 µM;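 active means activation above the mean of controls blocked by dofetilide plus 5 SD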;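 further: thallium influx through hERG after potassium depolarization seen as dye fluorescence rise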
KCNQ1 inh valid: reconfirmed blocker of the human KCNQ1 potassium channel; inhibition, % at 10 µM; shares compounds with KCNQ1 block; hit rate 93% among 1,600; KCNQ1 cell line, FluxOR thallium flux fluorescence;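 active means primary screen active, with duplicate mean exceeding buffer control mean plus 3 SD of buffer wells, cut at about 28% in these data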
CHO KCNQ1 ctr: counter-screen for KCNQ1 inhibitors: effect in parental CHO cells; shares compounds with KCNQ1 block; parental CHO-K1, FluxOR thallium flux fluorescence ratio; hits give low values; zero means no signal rise above baseline; fluorescence ratio (Tl flux) at 10 µM; hit rate 21% among 1,600; AID 588366;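 active means mean of duplicate thallium-flux fluorescence ratios in parental host cells more than 5 SD below the buffer control mean, cut at about 0.38 in these data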;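 further: ratio is peak minus minimum fluorescence divided by baseline fluorescence; actives read low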
KCNQ1 ephys val: blocks human KCNQ1 current in automated patch clamp; shares compounds with KCNQ1 block; KCNQ1-CHO cells; calls only at 10 µM; hit rate 20% among 490; AID 624120;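 active means KCNQ1 current drop exceeding 3 SD of negative control wells, seen in both duplicate runs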;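 further: steady state current during a 2 s step from -80 to +40 mV; negative values mean current inhibition and positive values mean potentiation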
KCNQ2 spec: selectivity of KCNQ1 inhibitors: inhibition of rat KCNQ2 channel; shares compounds with KCNQ1 block; KCNQ2 cells, FluxOR thallium flux fluorescence; inhibition, % at 10 µM; hit rate 71% among 1,600; AID 651746;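 active means mean percent inhibition of the KCNQ2 thallium signal more than 5 SD above the buffer-only control wells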;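 further: KCNQ2 expressed in CHO cells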
KCNQ1-KCNE1 inh: selectivity of KCNQ1 inhibitors: inhibition of human KCNQ1/KCNE1 channel; shares compounds with KCNQ1 block; KCNQ1/KCNE1 cells, FluxOR thallium flux fluorescence; inhibition, % at 10 µM; hit rate 77% among 1,600;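 active means mean percent inhibition of duplicate wells above the buffer-only control mean plus 3 SD of those controls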
Large screens that a line does not name were inactive (follow-up assays come after a bar, where shown). A selection: hits, their analogues and other compounds. The true share with any hit is near 4.1%.

CC(C)(C)OC(=O)n1cc(CCO)c2ccccc21	none (no result: KCNQ1 act, KCNQ1 block, KCNK9 inh, Cl transport mod, hERG protect)
COc1ccc(NC(=O)C(Sc2ccccc2)c2ccccc2)c(OC)c1 (stereo not given)	none
CCCCSc1nc(C)c(CC(=O)O)c(=O)[nH]1	KCNQ1 block 10 | KCNQ1 inh valid 62 | CHO KCNQ1 ctr inactive | KCNQ2 spec inactive | KCNQ1-KCNE1 inh 47%
CCOC(=O)C1=CNS(=O)(=O)NC1c1ccc(OC(C)=O)cc1 (stereo not given)	none (no result: KCNQ1 act, KCNQ1 block, KCNK9 inh, Cl transport mod, hERG protect)
COc1ccc(N(CC(=O)Nc2ccccc2OC)S(=O)(=O)c2ccccc2)cc1Cl	KCNQ1 block 7 (no result: Cl transport mod) | KCNQ1 inh valid 74 | CHO KCNQ1 ctr inactive | KCNQ2 spec 92% | KCNQ1-KCNE1 inh 102%
O=C(/C(=C\c1ccccc1)c1nc2ccccc2[nH]1)c1ccc(Cl)cc1	none
CC(Oc1cccc(Cl)c1)C(=O)Nc1cc(S(=O)(=O)N2CCCCC2)ccc1N1CCOCC1 (stereo not given)	KCNQ1 block 9 (no result: Cl transport mod) | KCNQ1 inh valid 69 | CHO KCNQ1 ctr inactive | KCNQ2 spec 94% | KCNQ1-KCNE1 inh 95%
CN(C)CCN(C(=O)c1ccc2c(c1)CCCC2)c1nc2cc3c(cc2s1)OCCO3	KCNQ1 block 11 (no result: Cl transport mod) | KCNQ1 inh valid 106 | CHO KCNQ1 ctr 0.35 | KCNQ2 spec 125% | KCNQ1-KCNE1 inh 121%
CCCCSc1ccc2nc(-c3ccc(C#N)cc3)cn2c1	KCNQ1 block 7 | KCNQ1 inh valid 104 | CHO KCNQ1 ctr inactive | KCNQ1 ephys val active | KCNQ2 spec 67% | KCNQ1-KCNE1 inh 92%
CCc1noc(C)c1C(=O)N1CCCSC1=Nc1ccccc1C(C)C	KCNQ1 block 6 (no result: Cl transport mod) | KCNQ1 inh valid 84 | CHO KCNQ1 ctr inactive | KCNQ2 spec 106% | KCNQ1-KCNE1 inh 104%
O=C(Nc1ccc(N2CCN(C(=O)c3ccco3)CC2)c(Cl)c1)c1cc2ccccc2o1	KCNQ1 block 6 | KCNQ1 inh valid 78 | CHO KCNQ1 ctr inactive | KCNQ2 spec 108% | KCNQ1-KCNE1 inh 142%
CCOC(=O)c1c(-c2ccccc2)oc2ccc(OCC)cc12	KCNQ1 block 6 | KCNQ1 inh valid 70 | CHO KCNQ1 ctr inactive | KCNQ2 spec 96% | KCNQ1-KCNE1 inh 62%
O=S(=O)(/N=C(/Nc1nc2ccccc2s1)c1ccccc1)c1ccccc1	none (no result: KCNQ1 act, KCNQ1 block, KCNK9 inh, Cl transport mod, hERG protect)
Cc1nn(-c2ccccc2)c(C)c1/C=N/NC(=O)c1cc(-c2ccc(Br)s2)[nH]n1	none (no result: Cl transport mod)
CC(C)CNC(=O)Nc1ccc(F)c(Cl)c1	none
N#CC1C=Cc2c(ccc3ccccc23)N1C(=O)c1ccccc1 (stereo not given)	none (no result: KCNQ1 act, KCNQ1 block, KCNK9 inh, Cl transport mod, hERG protect)
CC(C)N(C(=O)[C@H]1C[C@H](CC(=O)NCCN2CCOCC2)C(=O)N2CCc3c([nH]c4ccc(Cl)cc34)[C@]12C)C(C)C	none (no result: KCNQ1 act, KCNQ1 block, KCNK9 inh, Cl transport mod, hERG protect)
Cc1cc(C(=O)NC2CCCc3c2cnn3-c2cccc(C)c2C)n(C)n1 (stereo not given)	KCNQ1 block 16 (no result: Cl transport mod) | KCNQ1 inh valid 84.5 | CHO KCNQ1 ctr inactive | KCNQ2 spec 60.0% | KCNQ1-KCNE1 inh 46.5%
COC(=O)/C=C(\C)NC(=O)c1ccccc1Cl	none (no result: Cl transport mod)
O=c1c2c(nc3n1CCCCC3)-c1ccccc1CC21CCCC1	KCNQ1 block 8 (no result: Cl transport mod) | KCNQ1 inh valid 122.0 | CHO KCNQ1 ctr inactive | KCNQ1 ephys val inactive | KCNQ2 spec 115.3% | KCNQ1-KCNE1 inh 150.5%
CCN(c1ccccc1)S(=O)(=O)c1ccc(Oc2ccccc2)c(N)c1	none (no result: KCNQ1 act, KCNQ1 block, KCNK9 inh, Cl transport mod, hERG protect)
Cc1cccc(NC(=O)CSc2nc3ccccc3nc2N2CCCCC2)c1	KCNQ1 block 8 (no result: Cl transport mod) | KCNQ1 inh valid 84.0 | CHO KCNQ1 ctr inactive | KCNQ2 spec 107.0% | KCNQ1-KCNE1 inh 121.5%
CCOc1ccccc1N1CCN(C(=O)Nc2ccc(F)c(Cl)c2)CC1	KCNQ1 block 9 (no result: Cl transport mod) | KCNQ1 inh valid 98 | CHO KCNQ1 ctr inactive | KCNQ1 ephys val inactive | KCNQ2 spec 82% | KCNQ1-KCNE1 inh inactive
CCCn1c(=O)n(C)c(=O)c2c(SCC(=O)NC34CC5CC(CC(C5)C3)C4)nc(CC(C)C)nc21	KCNQ1 block 8 | KCNQ1 inh valid 136 | CHO KCNQ1 ctr 0.32 | KCNQ2 spec 88% | KCNQ1-KCNE1 inh 148%
CN(C)c1ccc(C(CNC(=O)COc2ccc(Cl)cc2)N2CCCC2)cc1 (stereo not given)	none (no result: Cl transport mod)
Cc1cc(C)c2ccc3c(C)c(C)nc3c2[nH]1	KCNQ1 block 8 | KCNQ1 inh valid 38 | CHO KCNQ1 ctr inactive | KCNQ2 spec inactive | KCNQ1-KCNE1 inh 49%
Cc1nn(C)c(Nc2ccc(Br)cc2)c1Br	KCNQ1 block 6 | KCNQ1 inh valid 88 | CHO KCNQ1 ctr inactive | KCNQ1 ephys val inactive | KCNQ2 spec inactive | KCNQ1-KCNE1 inh 44%
COc1ccc(CCC(C)NCCc2ccc(Cl)cc2Cl)cc1 (stereo not given)	KCNQ1 block 14 (no result: Cl transport mod) | KCNQ1 inh valid 99.0 | CHO KCNQ1 ctr inactive | KCNQ2 spec 96.3% | KCNQ1-KCNE1 inh 106.5%
CCc1cccc(C)c1NC(=O)C1CC(=O)N(C2CCCC2)C1 (stereo not given)	none (no result: KCNQ1 act, KCNQ1 block, KCNK9 inh, Cl transport mod, hERG protect)
COCCN(C(=O)c1ccccc1OC)c1nnc(C)s1	none
CC(=O)c1cccc(NC(=O)c2ccc(Br)o2)c1	none
CCN(CC)C(=O)c1ccc(COc2ccc(Cl)c(C)c2)o1	KCNQ1 block 11 (no result: Cl transport mod) | KCNQ1 inh valid 114 | CHO KCNQ1 ctr inactive | KCNQ1 ephys val inactive | KCNQ2 spec 130% | KCNQ1-KCNE1 inh 109%

Bioassay records: PubChem BioAssay, several laboratories
